In the library only some 2.7% were active in any assay of this set; here they are far more common.
DENV2 CPE: inhibitors of DENV2 cytopathic effect, primary screen, cell-based, plate reader, single concentration | DENV2-infected cells, cytopathic effect rescue | CPE inhibition, % at 9.99 µM | actives 1.7% (n = 350,000); in the data active = CPE inhibition above about 20%, passing the limit was not always enough; inconclusive = no clear call, values can overlap the other calls; tested in BHK-21 cells;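 note: 0% = median of neutral control wells and 100% = median of positive control wells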
MLL AF4-AF9 inh: inhibitors of AF4 peptide binding to AF9, primary screen, biochemical, AlphaScreen, biotin-AF4 peptide, FLAG-AF9, single point. Protein AF-9 (Homo sapiens), P42568. inhibition, % at 10 µM. actives 0.47% (n = 350,000);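 active = every replicate reaching a set inhibition limit, whatever the replicate mean, cut at about 25% in these data; inconclusive = mean inhibition reaches that limit but some replicates miss it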;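 note: 0% = plate neutral control median and 100% = total signal loss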
S100A4 inh HTS: inhibitors of S100A4-myosin IIA peptide binding, primary screen, biochemical, fluorescence polarization, TAMRA-MyoIIA peptide | actives 0.14% (n = 360,000) | inhibition, % at 10.7 µM;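 active = mean inhibition of at least 70% across replicates, with every replicate also reaching that level; inconclusive = mean inhibition reaches 70% but some replicates fall short; inactive = mean inhibition below 70%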
Target sequence (P26447 whole entry, looked up): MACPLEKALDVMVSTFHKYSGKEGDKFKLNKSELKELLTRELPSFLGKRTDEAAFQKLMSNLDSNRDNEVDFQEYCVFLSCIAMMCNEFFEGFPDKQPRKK
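Material: S100A4 monomer protein | Medium: HEPES pH 7.2 with CaCl2, KCl, NaCl, DTT, Triton | Reagent: Labelled myosin peptide probe, 5 nM | Doses: One dose per compound | Times: 5 min incubation before reading | Benchmarks: Neutral control DMSO, positive control TFP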
CaV13 ICDI inh: Disruptors of the CACNA1D IQ motif to Ca2+-dependent inactivation inhibitor domain association, primary screening, Förster resonance energy transfer in intact living …; AID 743397; inhibition, % at 12.3 µM; actives 0.098% (n = 340,000); HEK cells, CFP/YFP FRET ICDI-IQ, plate reader, 10 min; percent FRET-ratio fall versus neutral wells;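 active = mean replicate inhibition of at least 30% and at least 1% of replicates passing that level; inconclusive = only one of the two criteria is met; inactive = neither criterion is met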;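 note: 0% = median of the neutral control wells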
SIRT5 inh: SIRT5 desuccinylase inhibitors, primary screen, biochemical, fluorescence imaging, single point, set 5. Purified SirT5, succinyl-peptide AMC, trypsin-coupled fluorescence. inhibition, % at 15 µM. actives 1.1% (n = 330,000); in the data active = inhibition above about 15%; inconclusive = no clear call, values can overlap the other calls
Target sequence (Q9NXA8 whole entry, looked up): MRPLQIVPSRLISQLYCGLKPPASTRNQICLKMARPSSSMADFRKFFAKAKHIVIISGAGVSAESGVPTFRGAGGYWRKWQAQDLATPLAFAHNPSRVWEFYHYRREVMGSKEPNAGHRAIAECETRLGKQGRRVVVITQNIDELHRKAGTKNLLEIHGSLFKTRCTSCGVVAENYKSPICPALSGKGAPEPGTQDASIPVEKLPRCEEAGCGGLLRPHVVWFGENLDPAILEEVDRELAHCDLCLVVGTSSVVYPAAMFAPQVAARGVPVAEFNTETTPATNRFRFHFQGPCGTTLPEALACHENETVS
* = called active by the depositor; u = inconclusive; x = no result given.

SMILES	DENV2 CPE	MLL AF4-AF9 inh	S100A4 inh HTS	CaV13 ICDI inh	SIRT5 inh
O=C(NN=Cc1ccccc1O)C(=O)Nc1ccc(F)cc1	u	-10.8	-2.0	-11.6	x
CCCNC(=O)N1C[C@H](O)COC[C@H]2O[C@H](CC(=O)N3CCC(Cc4ccccc4)CC3)CC[C@@H]21	6.9	11.0	0.2	x	11.4
C[C@H]1CN([C@@H](C)CO)S(=O)(=O)c2ccc(C3=CCCC3)cc2O[C@H]1CN(C)CC1CC1	5.4	7.1	5.9	x	1.7
CN1C(=O)c2cc(NC(=O)C3CCOCC3)ccc2OC[C@H]2O[C@H](CC(=O)NCc3ccc4c(c3)OCO4)CC[C@@H]21	-6.1	2.7	52.1	x	-0.8
CC(=O)N(C)C[C@@H]1Oc2ncc(C#Cc3cccc(F)c3)cc2C(=O)N([C@H](C)CO)C[C@H]1C	3.6	1.0	20.3	x	20.5*
Cc1ccccc1N1C(=O)Cc2ccccc2C1=O	-2.8	0.1	-1.0	-2.8	-0.1
C[C@@H]1CN([C@@H](C)CO)C(=O)c2cc(Br)cnc2O[C@@H]1CN(C)CC1CCOCC1	16.5	-1.7	-11.9	x	-3.3
C[C@H](CO)N1C[C@H](C)[C@@H](CN(C)CC2CCCCC2)Oc2ccc(NC(=O)Nc3ccc4c(c3)OCO4)cc2CC1=O	29.3*	26.0*	0.8	x	15.9*
CCC(=O)N1C[C@H](O)COC[C@H]2O[C@@H](CC(=O)NCc3ccc(Oc4ccccc4)cc3)CC[C@@H]21	91.5*	-0.8	-13.8	x	3.7
COc1ccc(S(=O)(=O)N(C)C[C@H]2OCCCC[C@H](C)Oc3ccc(NS(=O)(=O)c4ccc(C)cc4)cc3C(=O)N([C@H](C)CO)C[C@@H]2C)cc1	-6.4	-0.4	-44.7	x	22.9*
CC(C)NC(=O)N(C)C[C@@H]1Oc2cc(C3=CCCC3)ccc2S(=O)(=O)N([C@H](C)CO)C[C@@H]1C	46.7*	-8.2	1.7	x	4.0
COC(=O)C[C@@H]1OC[C@H](Cc2ccccc2)N1S(=O)(=O)c1ccc(C)cc1	20.6*	x	1.0	-15.0	0.4
C[C@@H]1CCCCO[C@H](CN(C)S(=O)(=O)c2ccc(Cl)cc2)[C@@H](C)CN([C@@H](C)CO)C(=O)c2cc(NC(=O)CCCN(C)C)ccc2O1	3.4	13.0	-18.9	x	-3.4
COc1ccc(NC(=O)N2CCC3(CC2)CN(C(=O)CN2CCOCC2)[C@H](CO)c2[nH]c4cc(OC)ccc4c23)cc1	-4.8	-2.2	6.0	x	-2.1
COCCNC(=O)C1(C)CCCN(C(=O)c2ccc(C(F)(F)F)cc2)C1 (configuration not stated)	50.1*	-4.4	-3.0	-4.9	-6.5
Nc1ccn([C@@H]2O[C@H](C(=O)N3CCN(C(=O)C(F)(F)F)CC3)[C@@H](O)[C@H]2O)c(=O)n1	-7.9	x	17.3	x	2.4
CCOc1ccc(S(=O)(=O)Nc2ccc3c(c2)OCO3)c2cccnc12	x	x	x	-2.5	x
C[C@H](CO)N1C[C@H](C)[C@H](CN(C)S(=O)(=O)c2ccc(Cl)cc2)Oc2ccc(NS(=O)(=O)c3cccs3)cc2C1=O	-3.0	-2.7	-7.1	x	2.2
COCC(=O)N(C)C[C@H]1Oc2cc(C#CC3CC3)ccc2S(=O)(=O)N([C@@H](C)CO)C[C@H]1C	0.6	-0.9	-0.8	x	2.4
Cc1ccc(S(=O)(=O)Nc2ccc3c(c2)C(=O)N([C@@H](C)CO)C[C@H](C)[C@@H](CN(C)Cc2ccncc2)OCCCC[C@@H](C)O3)cc1	-2.0	0.9	-4.0	x	8.7
CCOC(=O)C1=C(C)Nc2nc3ccccc3n2C1c1ccc(O)cc1 (configuration not stated)	-4.1	-6.0	20.9	4.9	-2.2
COc1ccc(NC(=O)Nc2ccc3c(c2)C(=O)N([C@H](C)CO)C[C@H](C)[C@H](CN(C)S(=O)(=O)c2cccs2)OCCCC[C@@H](C)O3)cc1	-2.3	-2.2	15.4	x	-3.7
C[C@@H]1CN([C@H](C)CO)C(=O)c2cc(NS(=O)(=O)c3ccc(Cl)cc3)ccc2O[C@@H](C)CCCCO[C@H]1CN(C)C(=O)Nc1ccc(C(F)(F)F)cc1	7.6	-1.3	-6.6	x	22.4*
CN1C(=O)/C(=C/c2ccc(C(=O)Nc3ccc(O)cc3C(=O)O)cc2)SC1=S	-2.5	2.2	-13.0	-15.7	28.0*
C[C@H](NC(=O)C[C@@H]1C[C@@H]2c3cc(NC(=O)NC4CCCC4)ccc3O[C@@H]2[C@H](CO)O1)c1ccccc1	-9.8	-1.8	1.1	x	-1.3
C[C@@H]1CN([C@@H](C)CO)C(=O)Cc2cc(NC(=O)CCN3CCOCC3)ccc2O[C@@H]1CN(C)C	-2.1	-2.3	127.9*	x	2.6

Source: PubChem BioAssay
